Experimental data taken from ChEMBL document CHEMBL1143180, “Imidazolyl benzimidazoles and imidazo[4,5-b]pyridines as potent p38alpha MAP kinase inhibitors with excellent in vivo antiinflammatory properties” (Bioorg Med Chem Lett, 2008).

Columns and labels:
Macrophage = test: Inhibition of LPS-stimulated TNFalpha production in mouse peritoneal macrophages; assay type: functional, cell-based
Method in brief: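 Murine peritoneal macrophages stimulated with LPS while exposed to test compound; TNFα release measured as functional read-out. Cell assay minimum significant ratio 2.8.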

[1] = biological target: Mitogen-activated protein kinase 14 (Mus musculus, UniProt P47811); test: Inhibition of mouse p38alpha in anisomycin-stimulated RAW 264.7 cells by ELISA; assay type: cell-based
Mitogen-activated protein kinase 14 (Mus musculus, UniProt P47811), sequence (P47811 whole entry): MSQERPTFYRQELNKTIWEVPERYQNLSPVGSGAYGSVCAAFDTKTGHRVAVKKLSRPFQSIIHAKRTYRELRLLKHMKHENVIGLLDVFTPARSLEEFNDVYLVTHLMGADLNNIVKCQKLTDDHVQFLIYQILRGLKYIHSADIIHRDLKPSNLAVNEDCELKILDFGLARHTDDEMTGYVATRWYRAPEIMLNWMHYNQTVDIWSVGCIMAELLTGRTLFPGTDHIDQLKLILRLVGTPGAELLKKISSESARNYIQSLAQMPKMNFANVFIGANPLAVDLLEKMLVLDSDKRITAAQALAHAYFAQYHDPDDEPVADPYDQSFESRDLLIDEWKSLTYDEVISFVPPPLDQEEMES
Method in brief: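 Cell-based ELISA: RAW 264.7 cells pretreated with compound, then stimulated with anisomycin; p38α activity detected by antibody to phospho-MAPKAPK-2 (Thr334), a residue phosphorylated specifically by p38α. Minimum significant ratio 2.8.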

[2] = biological target: Mitogen-activated protein kinase 14 (Homo sapiens, UniProt Q16539); test: Inhibition of human recombinant p38alpha
Mitogen-activated protein kinase 14 (Homo sapiens, UniProt Q16539), sequence (Q16539 whole entry): as the sequence (P47811 whole entry) above, with H48L, A263T counted along it

[3] = AUC (0 to infinity) in rat at 10 mg/kg, po; assay type: ADME, organism-based; parameters: time infinity, dose 10 mg/kg, route oral; settings: plasma
Method in brief: (§1)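 Rats dosed orally at 10 mg/kg; plasma exposure reported as AUC0-inf and terminal half-life.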

Mus musculus = test: Inhibition of LPS-stimulated TNFalpha production in po dosed BALB/c mouse; assay type: functional
Rattus norvegicus [4] = test: Antiinflammatory activity against collagen-induced arthritis rat model assessed as effect on histopathology scores administered orally twice daily for 14 days; assay type: functional
Method in brief: (§2)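 Rat collagen-induced arthritis, 14-day chronic model; activity scored by paw swelling and by histopathology (bone erosion, cartilage destruction); TMED50 derived from dose response.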

[5] = Half life in rat at 10 mg/kg, po; assay type: ADME, organism-based; parameters: dose 10 mg/kg, route oral; settings: in vivo; method in brief: as §1
Rattus norvegicus [6] = test: Antiinflammatory activity against collagen-induced arthritis rat model assessed as inhibition of paw swelling administered orally twice daily for 14 days; assay type: functional; method in brief: as §2

**Q.** What does the source list for `CC(C)S(=O)(=O)n1c(N)nc2ccc(-c3[nH]cnc3-c3ccccc3)cc21`?
**A.** IC50 (Macrophage): 31.8 nM; IC50 [1]: 195 nM

**Q.** Which IC50 (Macrophage) does the source give for `CC(C)S(=O)(=O)n1c(N)nc2ccc(-c3nc(-c4c(Cl)cccc4Cl)[nH]c3-c3ccccc3)cc21` here?
**A.** 2.6 nM

**Q.** And the IC50 [1]?
**A.** 38.9 nM

**Q.** Which results are given for `Cc1nc2ccc(-c3[nH]c(-c4c(F)cccc4F)nc3-c3ccccc3)cc2n1CC(C)C`?
**A.** IC50 (Macrophage): 338 nM; IC50 [2]: 11.2 nM

**Q.** What does the source list for `Cc1nc(-c2ccccc2)c(-c2ccc3nc(N)n(S(=O)(=O)C(C)C)c3c2)[nH]1`?
**A.** IC50 (Macrophage): 186 nM; IC50 [2]: 20.4 nM

**Q.** Which results are given for `CC(C)S(=O)(=O)n1c(N)nc2ccc(-c3[nH]c(-c4c(Cl)cccc4C(F)(F)F)nc3-c3ccccc3)cc21`?
**A.** IC50 (Macrophage): 1.9 nM; IC50 [2]: 8.5 nM; IC50 [1]: 398 nM

**Q.** With `CC(C)(C)Cn1cnc2ccc(-c3[nH]c(C(C)(C)C)nc3-c3ccc(F)cc3F)nc21` as the compound, how does the IC50 (Macrophage) read?
**A.** 24.1 nM

**Q.** And the IC50 [1]?
**A.** 20.7 nM

**Q.** Which IC50 (Macrophage) does the source give for `Cc1nc(-c2ccc(F)cc2F)c(-c2ccc3nc(N)n(S(=O)(=O)C(C)C)c3c2)[nH]1` here?
**A.** 46.5 nM

**Q.** What about the IC50 [2] of the same compound?
**A.** 8.8 nM

**Q.** And the IC50 [1]?
**A.** 59.7 nM

**Q.** Which results are given for `Cc1nc(-c2ccc(F)cc2)c(-c2ccc3nc(N)n(S(=O)(=O)C(C)C)c3c2)[nH]1`?
**A.** IC50 (Macrophage): 104 nM; IC50 [2]: 7.1 nM; IC50 [1]: 225 nM

**Q.** Which results are given for `CC(C)S(=O)(=O)n1c(N)nc2ccc(-c3nc(-c4ccccc4C(F)(F)F)[nH]c3-c3ccccc3)cc21`?
**A.** IC50 (Macrophage): 33.1 nM; IC50 [2]: 26.1 nM; IC50 [1]: 284 nM

**Q.** For `CC(C)S(=O)(=O)n1c(N)nc2ccc(-c3[nH]c(-c4c(F)cccc4F)nc3-c3ccccc3)nc21`, which IC50 (Macrophage) is on record?
**A.** 3.7 nM

**Q.** What about the IC50 [2] of the same compound?
**A.** 3.5 nM

**Q.** What about the IC50 [1] of the same compound?
**A.** 298 nM

**Q.** Which IC50 (Macrophage) does the source give for `CC(C)S(=O)(=O)n1c(N)nc2ccc(-c3[nH]c(-c4c(F)cccc4Cl)nc3-c3ccccc3)cc21` here?
**A.** 11.2 nM

**Q.** What about the IC50 [2] of the same compound?
**A.** 14.5 nM

**Q.** What about the IC50 [1] of the same compound?
**A.** 74.5 nM

**Q.** Which IC50 (Macrophage) does the source give for `Fc1cccc(F)c1-c1nc(-c2ccccc2)c(-c2ccc3nc[nH]c3c2)[nH]1` here?
**A.** 419 nM

**Q.** What about the IC50 [2] of the same compound?
**A.** 88.4 nM

**Q.** What about the IC50 [1] of the same compound?
**A.** 766 nM

**Q.** What does the source list for `CC(C)S(=O)(=O)n1c(N(C)Cc2ccccc2)nc2ccc(-c3[nH]c(-c4c(F)cccc4F)nc3-c3ccccc3)cc21`?
**A.** IC50 (Macrophage): 234 nM; IC50 [2]: 2490 nM

**Q.** Which IC50 (Macrophage) does the source give for `Nc1nc2ccc(-c3[nH]c(-c4c(F)cccc4F)nc3-c3ccccc3)cc2[nH]1` here?
**A.** 1330 nM

**Q.** And the IC50 [2]?
**A.** 131 nM

**Q.** Which IC50 (Macrophage) does the source give for `CC(C)Cn1cnc2ccc(-c3[nH]c(-c4c(F)cccc4F)nc3-c3ccccc3)nc21` here?
**A.** 26.7 nM

**Q.** What about the IC50 [2] of the same compound?
**A.** 4.5 nM

**Q.** What about the IC50 [1] of the same compound?
**A.** 69.7 nM

**Q.** Which results are given for `CC(C)S(=O)(=O)n1c(N)nc2ccc(-c3[nH]c(-c4c(F)cccc4F)nc3-c3ccccc3)cc21`?
**A.** IC50 (Macrophage): 10.3 nM; AUC(0-inf) [3]: 5.5 µM·h; TMED50 (Mus musculus): 5.2 mg/kg; TMED50 (Rattus norvegicus [4]): >30 mg/kg; IC50 [1]: 45.7 nM; half-life [5]: 5 h; TMED50 (Rattus norvegicus [6]): >30 mg/kg

**Q.** Which IC50 (Macrophage) does the source give for `CC(C)(C)Cn1c(N)nc2ccc(-c3[nH]c(-c4c(F)cccc4F)nc3-c3ccccc3)cc21` here?
**A.** 3.5 nM

**Q.** And the IC50 [2]?
**A.** 6 nM

**Q.** And the IC50 [1]?
**A.** 126 nM

**Q.** With `CC(C)S(=O)(=O)n1c(N)nc2ccc(-c3nc(-c4c(Cl)cccc4Cl)[nH]c3-c3ccc(F)cc3)cc21` as the compound, how does the IC50 (Macrophage) read?
**A.** 5.3 nM

**Q.** What about the IC50 [2] of the same compound?
**A.** 6.7 nM

**Q.** And the IC50 [1]?
**A.** 27.5 nM

**Q.** Which IC50 (Macrophage) does the source give for `CCNc1nc2ccc(-c3[nH]c(-c4c(F)cccc4F)nc3-c3ccccc3)cc2n1S(=O)(=O)C(C)C` here?
**A.** 527 nM

**Q.** And the IC50 [2]?
**A.** 156 nM

**Q.** Which IC50 (Macrophage) does the source give for `CC(C)(C)Cn1c(N)nc2ccc(-c3[nH]c(-c4c(F)cccc4F)nc3-c3ccccc3)nc21` here?
**A.** < 9 nM

**Q.** And the IC50 [2]?
**A.** 6.4 nM

**Q.** For `CC(C)S(=O)(=O)n1c(N)nc2ccc(-c3[nH]c(-c4ccc(Cl)cc4)nc3-c3ccccc3)cc21`, which IC50 (Macrophage) is on record?
**A.** 71 nM

**Q.** What about the IC50 [2] of the same compound?
**A.** 34.7 nM

**Q.** What about the IC50 [1] of the same compound?
**A.** 376 nM

**Q.** For `CCNc1nc2ccc(-c3[nH]c(-c4c(F)cccc4F)nc3-c3ccccc3)cc2[nH]1`, which IC50 (Macrophage) is on record?
**A.** 493 nM

**Q.** What about the IC50 [2] of the same compound?
**A.** 56.4 nM

**Q.** What does the source list for `CC(C)S(=O)(=O)n1c(N)nc2ccc(-c3[nH]c(C(C)(C)C)nc3-c3ccc(F)cc3F)cc21`?
**A.** IC50 (Macrophage): 6.2 nM; AUC(0-inf) [3]: 14.6 µM·h; TMED50 (Mus musculus): 2.2 mg/kg; TMED50 (Rattus norvegicus [4]): 8.1 mg/kg; IC50 [1]: 26.2 nM; half-life [5]: 8 h; TMED50 (Rattus norvegicus [6]): 1.5 mg/kg

**Q.** For `Nc1nc2ccc(-c3[nH]c(-c4c(F)cccc4F)nc3-c3ccccc3)cc2n1-c1ccccc1`, which IC50 [2] is on record?
**A.** 158 nM

**Q.** With `CC(C)Cn1cnc2ccc(-c3[nH]c(-c4c(F)cccc4F)nc3-c3ccccc3)cc21` as the compound, how does the IC50 (Macrophage) read?
**A.** 51.9 nM

**Q.** And the IC50 [2]?
**A.** 16.2 nM

**Q.** Which results are given for `CC(C)Cn1cnc2ccc(-c3[nH]c(-c4c(Cl)cccc4Cl)nc3-c3ccccc3)nc21.CS(=O)(=O)O`?
**A.** IC50 (Macrophage): 1.7 nM; AUC(0-inf) [3]: 29.9 µM·h; TMED50 (Mus musculus): <2.5 mg/kg; IC50 [2]: 3.7 nM; TMED50 (Rattus norvegicus [4]): >30 mg/kg; IC50 [1]: 64.7 nM; half-life [5]: 4 h; TMED50 (Rattus norvegicus [6]): 15 mg/kg

**Q.** Which IC50 (Macrophage) does the source give for `CC(C)S(=O)(=O)n1c(N)nc2ccc(-c3[nH]c(-c4ccncc4)nc3-c3ccccc3)cc21` here?
**A.** 14.1 nM

**Q.** And the IC50 [2]?
**A.** 6.1 nM

**Q.** And the IC50 [1]?
**A.** 62.3 nM

**Q.** For `CC(C)Cn1c(N)nc2ccc(-c3[nH]c(-c4c(F)cccc4F)nc3-c3ccccc3)nc21`, which IC50 (Macrophage) is on record?
**A.** 1.3 nM

**Q.** What about the IC50 [2] of the same compound?
**A.** 2.5 nM

**Q.** And the IC50 [1]?
**A.** 35 nM

**Q.** For `CC(C)Cn1c(N)nc2ccc(-c3[nH]c(-c4c(F)cccc4F)nc3-c3ccccc3)cc21`, which IC50 (Macrophage) is on record?
**A.** 47.5 nM

**Q.** What about the IC50 [2] of the same compound?
**A.** 9.9 nM

**Q.** What about the IC50 [1] of the same compound?
**A.** 78.3 nM
